Results on 38 variants are retold here after the RNAGym collection of RNA variant scans (doi:10.1126/science.aae0568).

The labels stand for the following.
B1: tRNA (parent)
chain: GUUCCGUUGGCGUAAUGGUAACGCGUCUCCCUCCUAAGGAGAAGACUGCGGGUUCGAGUCCCGUACGGAACG

This sample holds only a part of the variants without activity.

In the data set the parent is B1. The data set can be described thus: yeast fitness relative to wild type (ratio to wild type); higher = fitter; tRNA-Arg(CCU), competitive growth, 37 C, YPD. The gist of the method: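 Amplicons of the tRNA-Arg(CCU) gene were sequenced, 100-nucleotide paired-end, from the start population and from each end population of a pooled yeast competition. The competition, in six parallel replicates, lasted 24 hours in YPD at 37°C. Fitness relative to wild type was calculated from changes in genotype frequencies. Genotypes had to have ≥ 100 starting reads, and estimates < 0.5 were set to 0.5.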
GUUCCGUUGGCGUAAUGGUAAGGCGUCUCCCUCCUAAGGUGAAGACUGCGGGUACGAGUCCCGUACGGAACG [C22G A40U U54A]: the yeast fitness is no more than 0.5.

For the variant GUUCCGUUCGCGUAAUGGUAACGCGUCUCCCUCCGAAGGAAAAGACUGCGGGUUCAAGUCCCGUACGGACCG [G9C U35G G41A G56A A70C], the yeast fitness is no more than 0.5.

GUUCCGUUGGCGUAUUGGUAACGCGUCUCCCUCCUAAGGAGAAGCCUGGGGGUUCGACUCCCGUACGGAACG [A15U A45C C49G G58C]: the yeast fitness was no more than 0.5.

For GUUCCGUUGGCGUAAUGGUAACGCGUCUCCCUGCUAAGGAGAAGACUGCGGGUUCCAGUCCCGUACGGAUCG [C33G G56C A70U], the yeast fitness was 0.727.

Turning to GUUCAGUUGGCGUAAUGGUAACGCGUCUCCGUCCUAAGGAGAAGACUGCGGGUUCCACUCCCAUACGGAACG [C5A C31G G56C G58C G63A], the yeast fitness was no more than 0.5.

GUUCCGUUGGCGUAAUGGUAACGCGUCCUCCUCCUAAGGAGAAGACUGCGGGUUCGAGUCCCGUACGGAACG [U28C C29U]: the yeast fitness turned out to be 0.806.

As to GUUCCGUUGGCGUAAUGGUAACGCGUCUCCCUCCUAAGCAGAAGACUGCAGGUUCGAGUCCCGAACGGAACG [G39C G50A U64A], the yeast fitness is no more than 0.5.

Turning to GUUCCGUUGGCGCAAUGGUAAUGCGUCUCCCUCCUAACGAGAAGACUGCGGGUUCGUGUCCCGUACGGAACG [U13C C22U G38C A57U], the yeast fitness was no more than 0.5.

For the variant GUUCCGUUGGCGUAAUGGUAACGCGUCGCCCUCCUAAGGAGAAGACUGCGGGUUCGAGUCCUGUAGGGAACG [U28G C62U C66G], the yeast fitness came to 0.568.

Turning to GUUCCGUUGGCGUAAUGGUAACGCGUCUCCCUCCUAAGGAGAAGUCUGCGAGUUCGAGUCCCGUACGGAACG [A45U G51A], the yeast fitness came to 0.919.

For the variant GUUCCGUUGGCCUAAUGGUAACGCGUCUCGCUCCUAAGGAGAAGUCUGCGGGUUCGAGUCCCGUACGGUACG [G12C C30G A45U A69U], the yeast fitness is no more than 0.5.

Regarding GUUCCGUUGGGGUAAUGGUAACGCGUCUGCCUCCUAAGGAGAAGACUGCCGGUUCGAGUCCCGUACGGAACG [C11G C29G G50C], the yeast fitness is no more than 0.5.

In the case of GUUCCGUUGGCGUAGUGGUAACGCGUCUCCCUCCUGAGGAGAAGACUGCGGGUACGAGUCCCGUACGGAACG [A15G A36G U54A], the yeast fitness is no more than 0.5.

Consider GUUGCGUUGGCGUAAUGGUAAUGCGUCUCCCUCGUUAGGAGAAGACUGCGGGUUCGAGUCUCGUACGGAACG [C4G C22U C34G A36U C61U], for which the yeast fitness is no more than 0.5.

Turning to GUUCCGUUGGCGUAAUGGUAACGCGUCUCCCUCCUAAGGAGUACACUGCGGGUACGAGUCCCGUACGGAACG [A42U G44C U54A], the yeast fitness is no more than 0.5.

As to GUUCCGUCGGCGUAUUGGUAACGCGUCUCCCUCCUAAGGAGAAGACUGCGGGUUCGAGUCCCGUACGGAACG [U8C A15U], the yeast fitness turned out to be 0.849.

On to GUUCCGUUGGCGUAAUGGUAACGCGCCUCCCUCCUAAGGAGAAGACUACGGGUUCGGGUCGCGUACGGAACG [U26C G48A A57G C61G], for which the yeast fitness amounted to 0.501.

Regarding GUUCCGUUGGCGUAAUGGUAACGCGUCUCCCUCCUAACGAGAAGACUGCGGGUACGAGUCCCGUGCGGAACG [G38C U54A A65G], the yeast fitness is no more than 0.5.

Consider GUUCCGUUGGCGUAAUGGUAACGCGCCUCCCUCCUAAGGAGAAGAGUGCGGGUUCGAGUCCGGCACUGAACG [U26C C46G C62G U64C G67U], for which the yeast fitness was no more than 0.5.

Turning to GUUCCGUUGGCGUAAUGGUAACGCGCCUCCCUCCUAAGGAGAAGUCUGCGGGUUCGAGUCCCGUACGGAACG [U26C A45U], the yeast fitness amounted to 0.716.

Turning to GUUCCGUUGACGUAAUGGUUACGCGUCUCCCUCCCAAGGAGAAGACUCCGGGUUCGAGUACCGUACGGAACG [G10A A20U U35C G48C C60A], the yeast fitness was no more than 0.5.

On to GUUCCGUUGGCGUAAUGGCAACGCGUCUCCCUCCUAAGGAGAAGACUGCGGGUUUGAGUCGCGUACGGAACG [U19C C55U C61G], for which the yeast fitness came out at 0.596.

With GUUCCGUUGGCGUAGUGGUUACGCGUCUCCCUCCUAAGGAGAAGUCUGCGGGUUCGAGUCCCGCACGGAACG [A15G A20U A45U U64C], the yeast fitness was 0.593.

Take GUUCCGUUGGCGUAAUGGUAACGCGUCCCCAUCCUAAGGAAAAGACUGCGGGUUCGACUCCCGUAUGGAACG [U28C C31A G41A G58C C66U]: the yeast fitness was no more than 0.5.

For the variant GUUCCGUUGGAGUAGUGGUAACGCGUCUCCCUCCUAAGGAGAAGACUGCGGGUUCGACUCCCGUACGGAACG [C11A A15G G58C], the yeast fitness turned out to be 0.505.

For GUUCCGUUGGCGUAAUGGUAACGCGACUCCCUCCUAAGGAGCAGACUGCGGGUUCGAGGCCCGUACGGAACG [U26A A42C U59G], the yeast fitness is no more than 0.5.

Turning to GUUCCGUUGGCGUAAUUGUAGCGCGUCUCCCUCCUAAGGAGAAGAUUGCGGGUUCGAGUCCCGUACGGAACG [G17U A21G C46U], the yeast fitness turned out to be 0.588.

With GUUUCGUUGGCGUAAUGGUAACGCGUCUCCCUCCUAAGGAGAAGACUGCGGGUUCGCAUCCCGUACGGAACG [C4U A57C G58A], the yeast fitness amounted to 0.58.

Consider GUUCCGUUGGCGUUAUGGUAACGCGUCUCCCUCCUUAGGAGAAGACUGCGGGUUCGAGUCCCGUACGGUACG [A14U A36U A69U], for which the yeast fitness amounted to 0.629.

Take GUUCCGUUAGCGUAAUGGGAACGCGUCUCCCUCCUAAGGAGAAGACUGCGGGUUCGAGUCCCGUAUGGAACG [G9A U19G C66U]: the yeast fitness was 0.64.

In the case of GCUACGUUGGUGUAAUGGUAACGCGUCUCCCUCCUAAGGAGAAGACUGCGGGUUCGAGUACUGUACGGAACG [U2C C4A C11U C60A C62U], the yeast fitness is no more than 0.5.

With GUUGCGUUGGCGUAAUGGUAACCCGUCUCCCUCCUAAGGAGAAGACUGCGGGUUCGAGUGCCGUACGGAACG [C4G G23C C60G], the yeast fitness was no more than 0.5.

GUUCAGUUGGCGUAAUGGUAACGCGUCUCCCUCCUAAAGAGAAGACUGUGGGUUCGAGUCCCGUACGGAACG [C5A G38A C49U]: the yeast fitness was determined as 0.57.

For GUUACGUUGGCGUAAUGGUAACGCGUCUCCCUCCUAAGCAGAAGACUGCGAGUUCGAGUCCCGUACGGAACG [C4A G39C G51A], the yeast fitness was no more than 0.5.

For GUUCCGUUGGCGUAACGGUAACGCGUCUCCCUCCUAAGGAGAAGACUGCGGGUUCGAGUCCCGUAAGGAACG [U16C C66A], the yeast fitness turned out to be 0.711.

With GUUCCGUUGGCGUAAUGGUAACGCGAGUCCCUCCUAAGGAGAAGACUGCGGGUUCGAGUCCAGUACGGAACG [U26A C27G C62A], the yeast fitness is no more than 0.5.

In the case of GUUCCGUUGGCGUAAUGGUAACGCGUCUCCCUCCUAAGGAGAAGUCUGCGGGUUCGAGUCCCGGACGGAACG [A45U U64G], the yeast fitness was 0.721.

As for GUUCCGUUGGCGUAAUGGUAAAGCGUCUCCCUCCUAAGGAGAAGACAACGGGUUCGAGUCCCGUACGGAGCG [C22A U47A G48A A70G], the yeast fitness was no more than 0.5.
